Measurements reported in ChEMBL document CHEMBL1921722, “In vitro and in vivo evaluation of select kahalalide F analogs with antitumor and antifungal activities” (Bioorg Med Chem, 2011).
Activity calls are given as the source filed them.

Key:
SK-OV-3 = test: Cytotoxicity against human SKOV3 cells assessed as cell growth at 80 nM by sulforhodamine B assay relative to control; assay type: functional; conditions: read-out: Activity
K562 = test: Cytotoxicity against human K562 cells assessed as cell growth at 80 nM by sulforhodamine B assay relative to control; assay type: functional; conditions: read-out: Activity
ACHN [1] = test: Cytotoxicity against human ACHN cells assessed as cell growth at 8 nM by sulforhodamine B assay relative to control; assay type: functional; conditions: read-out: Activity
How it was run: (§1)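 Run at NCI in the DTP 60-cell-line human tumor panel by standard procedure. Compounds were first screened at a single concentration, then tested at five tenfold-spaced concentrations. GI50 is the concentration reducing treated-cell growth to half that of untreated controls; TGI is the concentration completely halting growth.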

SK-MEL-28 = test: Cytotoxicity against human SK-MEL-28 cells assessed as cell growth at 80 uM by sulforhodamine B assay relative to control; assay type: functional; conditions: read-out: Activity
SF-295 = test: Cytotoxicity against human SF295 cells by sulforhodamine B assay; assay type: functional
How it was run: (§2)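 NCI Developmental Therapeutics Program 60-cell-line human tumor panel screen, run at NCI. A single-concentration pre-screen was followed by a five-concentration dose-response in 10-fold steps. GI50 is the concentration that reduces growth of treated cells to half that of untreated control cells. TGI is the concentration that completely halts growth.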

A498 = test: Cytotoxicity against human A498 cells assessed as cell growth at 8 nM by sulforhodamine B assay relative to control; assay type: functional; conditions: read-out: Activity; how it was run: as §1
T47D [2] = test: Cytotoxicity against human T47D cells assessed as cell growth at 8 nM by sulforhodamine B assay relative to control; assay type: functional; conditions: read-out: Activity
786-0 = test: Cytotoxicity against human 786-0 cells by sulforhodamine B assay; assay type: functional; how it was run: as §1
BT-549 [3] = test: Cytotoxicity against human BT549 cells assessed as cell growth at 80 nM by sulforhodamine B assay relative to control; assay type: functional; conditions: read-out: Activity; how it was run: as §1
HL-60(TB) = test: Cytotoxicity against human HL-60(TB) cells assessed as cell growth at 800 nM by sulforhodamine B assay relative to control; assay type: functional; conditions: read-out: Activity
HT-29 = test: Cytotoxicity against human HT-29 cells assessed as cell growth at 80 uM by sulforhodamine B assay relative to control; assay type: functional; conditions: read-out: Activity
LOX IMVI = test: Cytotoxicity against human LOXIMVI cells assessed as cell growth at 8 uM by sulforhodamine B assay relative to control; assay type: functional; conditions: read-out: Activity
RXF 393 [4] = test: Cytotoxicity against human RXF393 cells assessed as cell growth at 80 nM by sulforhodamine B assay relative to control; assay type: functional; conditions: read-out: Activity
OVCAR-4 = test: Cytotoxicity against human OVCAR4 cells by sulforhodamine B assay; assay type: functional; how it was run: as §2
HCT-116 = test: Cytotoxicity against human HCT116 cells assessed as cell growth at 800 nM by sulforhodamine B assay relative to control; assay type: functional; conditions: read-out: Activity
SR = test: Cytotoxicity against human SR cells assessed as cell growth at 8 nM by sulforhodamine B assay relative to control; assay type: functional; conditions: read-out: Activity
RPMI-8226 = test: Cytotoxicity against human RPMI8226 cells assessed as cell growth at 800 nM by sulforhodamine B assay relative to control; assay type: functional; conditions: read-out: Activity
EKVX = test: Cytotoxicity against human EKVX cells by sulforhodamine B assay; assay type: functional
How it was run: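 Run by the NCI Developmental Therapeutics Program on its 60-line human tumour cell panel using the standard procedure. Compounds went through a single-concentration prescreen first, and those active by NCI criteria went on to a five-concentration growth-inhibition test. GI50 is the concentration that cuts growth of treated cells to half that of untreated control cells.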

Mus musculus = test: Acute toxicity in athymic nude mouse assessed as mortality at 25 mg/kg, […]; assay type: organism-based; set-up: dose 25 mg/kg, route intraperitoneal; conditions: in vivo, ip, 576 h
T47D [5] = test: Cytotoxicity against human T47D cells assessed as cell growth at 80 nM by sulforhodamine B assay relative to control; assay type: functional; conditions: read-out: Activity
PC-3 = test: Cytotoxicity against human PC3 cells assessed as cell growth at 800 nM by sulforhodamine B assay relative to control; assay type: functional; conditions: read-out: Activity
Malme-3M = test: Cytotoxicity against human MALME-3M cells assessed as cell growth at 8 nM by sulforhodamine B assay relative to control; assay type: functional; conditions: read-out: Activity
RXF 393 [6] = test: Cytotoxicity against human RXF393 cells assessed as cell growth at 8 nM by sulforhodamine B assay relative to control; assay type: functional; conditions: read-out: Activity
MOLT-4 = test: Cytotoxicity against human MOLT4 cells assessed as cell growth at 800 nM by sulforhodamine B assay relative to control; assay type: functional; conditions: read-out: Activity
BT-549 [7] = test: Cytotoxicity against human BT549 cells assessed as cell growth at 80 uM by sulforhodamine B assay relative to control; assay type: functional; conditions: read-out: Activity; how it was run: as §1
MDA-MB-435 = test: Cytotoxicity against human MDA-MB-435 cells assessed as cell growth at 8 nM by sulforhodamine B assay relative to control; assay type: functional; conditions: read-out: Activity
NCI/ADR-RES = test: Cytotoxicity against human NCI/ADR-RES cells assessed as cell growth at 800 nM by sulforhodamine B assay relative to control; assay type: functional; conditions: read-out: Activity
ACHN [8] = test: Cytotoxicity against human ACHN cells by sulforhodamine B assay; assay type: functional; how it was run: as §1
M14 = test: Cytotoxicity against human M14 cells by sulforhodamine B assay; assay type: functional; how it was run: as §2
NCI-H23 = test: Antitumor activity against human NCI-H23 cells xenografted in mouse assessed as tumor cell killing at 4.7 mg/kg, ip qd for 4 days by MTT assay; assay type: functional, organism-based; set-up: dose 4.7 mg/kg
How it was run: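 Hollow-fiber assay in mice. Tumor lines were grown in RPMI-1640 with 10% FBS and 2 mM glutamine. Cells at 2 × 10^6 cells/ml were loaded into 1 mm PVDF fibers (500,000 Da cutoff), heat-sealed at 2 cm and held 24–48 h at 37 °C, 5% CO2 before implantation. Compound was given IP. Fibers were collected the day after the fourth treatment for MTT (OD 540 nm, group means). A ≥50% cut in percent net growth versus vehicle counted as positive.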

SW-620 = test: Cytotoxicity against human SW620 cells assessed as cell growth at 8 nM by sulforhodamine B assay relative to control; assay type: functional; conditions: read-out: Activity
KM12 = test: Cytotoxicity against human KM12 cells assessed as cell growth at 80 nM by sulforhodamine B assay relative to control; assay type: functional; conditions: read-out: Activity
NCI-H522 [9] = test: Cytotoxicity against human NCI-H522 cells assessed as cell growth at 80 uM by sulforhodamine B assay relative to control; assay type: functional; conditions: read-out: Activity
NCI-H522 [10] = test: Cytotoxicity against human NCI-H522 cells assessed as cell growth at 800 nM by sulforhodamine B assay relative to control; assay type: functional; conditions: read-out: Activity
MCF7 = test: Cytotoxicity against human MCF7 cells assessed as cell growth at 8 uM by sulforhodamine B assay relative to control; assay type: functional; conditions: read-out: Activity
UO-31 = test: Cytotoxicity against human UO31 cells assessed as cell growth at 80 nM by sulforhodamine B assay relative to control; assay type: functional; conditions: read-out: Activity
HOP-62 = test: Cytotoxicity against human HOP62 cells assessed as cell growth at 8 nM by sulforhodamine B assay relative to control; assay type: functional; conditions: read-out: Activity

C/C=C1\NC(=O)[C@H](Cc2ccccc2)NC(=O)[C@@H](C(C)C)NC(=O)[C@@H]([C@@H](C)CC)NC(=O)[C@H](NC(=O)[C@H](NC(=O)[C@H](CCCNCc2ccc(N3CCOCC3)cc2)NC(=O)[C@H]2CCCN2C(=O)[C@H](NC(=O)[C@@H](NC(=O)[C@@H](NC(=O)[C@H](NC(=O)CCCC(C)C)C(C)C)[C@@H](C)O)C(C)C)C(C)C)[C@@H](C)CC)[C@@H](C)OC(=O)[C@H](C(C)C)NC1=O
growth at 0.08 µM (SK-OV-3): 101%
growth at 0.08 µM (K562): 100%
growth at 0.008 µM (ACHN [1]): 100%
growth at 80 µM (SK-MEL-28): -13%
GI50 (SF-295): 1740 nM
LC50 (SF-295): > 75900 nM
TGI (SF-295; read-out: pTGI (converted)): 3890 nM
growth at 0.008 µM (A498): 96%
growth at 0.008 µM (T47D [2]): 101%
GI50 (786-0): 1380 nM
LC50 (786-0): 4680 nM
TGI (786-0; read-out: pTGI (converted)): 2570 nM
growth at 0.08 µM (BT-549 [3]): 95%
growth at 0.8 µM (HL-60(TB)): 93%
growth at 80 µM (HT-29): 8%
growth at 8 µM (LOX IMVI): 20%
growth at 0.08 µM (RXF 393 [4]): 99%
GI50 (OVCAR-4): 1230 nM
TGI (OVCAR-4; read-out: pTGI (converted)): 2820 nM
growth at 0.8 µM (HCT-116): 104%
growth at 0.008 µM (SR): 103%
growth at 0.8 µM (RPMI-8226): 76%
GI50 (EKVX): 776 nM
TGI (EKVX; read-out: pTGI (converted)): 1910 nM
Activity (Mus musculus): Toxic
growth at 0.08 µM (T47D [5]): 89%
growth at 0.8 µM (PC-3): -51%
growth at 0.008 µM (Malme-3M): 100%
growth at 0.008 µM (RXF 393 [6]): 111%
growth at 0.8 µM (MOLT-4): 95%
growth at 80 µM (BT-549 [7]): -49%
growth at 0.008 µM (MDA-MB-435): 103%
growth at 0.8 µM (NCI/ADR-RES): 85%
LC50 (ACHN [8]): 4790 nM
GI50 (ACHN [8]; read-out: GI50): 1270 nM
TGI (ACHN [8]; read-out: TGI): 2470 nM
GI50 (ACHN [8]; read-out: pGI50 (converted)): 1260 nM
TGI (ACHN [8]; read-out: pTGI (converted)): 2450 nM
GI50 (M14): 1410 nM
LC50 (M14): 4680 nM
TGI (M14; read-out: pTGI (converted)): 2570 nM
Activity (NCI-H23): inactive
growth at 0.008 µM (SW-620): 104%
growth at 0.08 µM (KM12): 99%
growth at 80 µM (NCI-H522 [9]): -22%
growth at 0.8 µM (NCI-H522 [10]): 101%
growth at 8 µM (MCF7): -53%
growth at 0.08 µM (UO-31): 104%
growth at 0.008 µM (HOP-62): 104%
